Reference: ChEMBL document CHEMBL4041526, “Discovery of 2H-Chromen-2-one Derivatives as G Protein-Coupled Receptor-35 Agonists” (J Med Chem, 2017)
Calls of active or inactive are those of the source. The calls are words filed in the database; no cut-off is given here.

Experiments:
[1] = biological target: T1, G-protein coupled receptor 35 (Homo sapiens, UniProt Q9HC97); test: Agonist activity at human GPR35 expressed in CHO-K1 cells after 90 mins by beta-arrestin 2 recruitment assay; type: cell-based
T1 sequence (Q9HC97 whole entry): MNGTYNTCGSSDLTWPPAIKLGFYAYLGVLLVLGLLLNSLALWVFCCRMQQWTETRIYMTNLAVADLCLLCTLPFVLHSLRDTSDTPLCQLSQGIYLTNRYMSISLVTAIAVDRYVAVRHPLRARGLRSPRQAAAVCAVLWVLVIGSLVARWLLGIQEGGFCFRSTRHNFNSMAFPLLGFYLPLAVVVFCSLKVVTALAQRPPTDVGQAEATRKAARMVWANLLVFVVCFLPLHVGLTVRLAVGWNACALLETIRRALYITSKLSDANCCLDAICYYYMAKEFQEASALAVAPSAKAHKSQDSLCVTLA

[2] = biological target: Hydroxycarboxylic acid receptor 2 (Homo sapiens) (UniProt Q8TDS4); test: Agonist activity at GPR109a receptor in human A431 cells at 1 uM preincubated for 1 hr followed by niacin addition by DMR assay; type: cell-based
Chain of Hydroxycarboxylic acid receptor 2 (Homo sapiens) (Q8TDS4 whole entry, the tested form may be a part): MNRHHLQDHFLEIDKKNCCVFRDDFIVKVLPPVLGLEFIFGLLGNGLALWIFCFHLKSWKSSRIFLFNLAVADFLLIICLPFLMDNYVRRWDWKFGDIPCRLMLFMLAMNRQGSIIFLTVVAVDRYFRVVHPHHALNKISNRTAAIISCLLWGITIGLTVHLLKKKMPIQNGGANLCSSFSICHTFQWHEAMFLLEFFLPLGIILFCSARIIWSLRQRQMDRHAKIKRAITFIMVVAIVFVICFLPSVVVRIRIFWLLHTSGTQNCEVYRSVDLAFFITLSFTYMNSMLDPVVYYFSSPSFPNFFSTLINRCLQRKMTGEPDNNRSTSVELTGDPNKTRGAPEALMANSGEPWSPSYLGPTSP

[3] = biological target: T1, G-protein coupled receptor 35; test: Agonist activity at TEV protease cleavage site linked GAL4-VP16-fused GPR35 in human Tango GPR35-bla U2OS cells assessed as induction of TEV protease-tagged beta-arrestin recruitment incubated for 5 hrs by beta-lactamase reporter gene assay
[4] = biological target: T1, G-protein coupled receptor 35; test: Agonist activity at GPR35 in human HT-29 cells assessed as induction of cell desensitization to 1 uM zaprinast preincubated for 1 hr followed by zaprinast stimulation measured after 8 minutes by DMR assay; type: cell-based
Summary of the method: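 Desensitization format in HT-29 cells on resonant waveguide grating biosensor plates, held in HBSS. […] Mean ± sd, two independent measurements, each with four replicates (n=8).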

[5] = biological target: T2, B2 bradykinin receptor (Homo sapiens) (UniProt P30411); test: Agonist activity at bradykinin B2 receptor in human A549 cells at 1 uM preincubated for 1 hr followed by bradykinin addition by DMR assay; type: cell-based
T2 sequence (whole entry): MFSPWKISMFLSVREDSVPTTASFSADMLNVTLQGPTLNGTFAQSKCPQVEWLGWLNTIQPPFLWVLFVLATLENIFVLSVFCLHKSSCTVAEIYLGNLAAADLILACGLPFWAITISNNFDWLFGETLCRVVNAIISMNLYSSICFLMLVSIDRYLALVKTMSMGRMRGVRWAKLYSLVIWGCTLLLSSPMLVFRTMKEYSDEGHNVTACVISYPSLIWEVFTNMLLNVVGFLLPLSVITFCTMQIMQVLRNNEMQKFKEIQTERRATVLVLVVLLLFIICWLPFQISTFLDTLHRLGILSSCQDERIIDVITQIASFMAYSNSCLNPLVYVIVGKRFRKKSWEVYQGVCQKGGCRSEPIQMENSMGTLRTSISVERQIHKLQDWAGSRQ

[6] = biological target: T1, G-protein coupled receptor 35; test: Agonist activity at TEV protease cleavage site linked GAL4-VP16-fused GPR35 in human Tango GPR35-bla U2OS cells assessed as induction of TEV protease-tagged beta-arrestin recruitment incubated for 5 hrs by beta-lactamase reporter gene assay relative to zaprinast
[7] = biological target: T1, G-protein coupled receptor 35; test: Agonist activity at GPR35 in human HT-29 cells by DMR assay; type: cell-based
Summary of the method: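 HT-29 cells with endogenous GPR35, grown in McCoy's 5A with 10% FBS at 37 °C/5% CO2, seeded overnight to a confluent monolayer on resonant waveguide grating biosensor plates. Cells were washed, kept in HBSS for 1 h in the reader, and given a 2 min baseline before compound addition. Mean ± sd, two independent runs × four replicates (n=8).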

[8] = biological target: Beta-2 adrenergic receptor (Homo sapiens) (UniProt P07550); test: Agonist activity at beta2 adrenergic receptor in human A431 cells at 1 uM preincubated for 1 hr followed by epinephrine addition by DMR assay; type: cell-based
Chain of Beta-2 adrenergic receptor (Homo sapiens) (P07550 whole entry, looked up): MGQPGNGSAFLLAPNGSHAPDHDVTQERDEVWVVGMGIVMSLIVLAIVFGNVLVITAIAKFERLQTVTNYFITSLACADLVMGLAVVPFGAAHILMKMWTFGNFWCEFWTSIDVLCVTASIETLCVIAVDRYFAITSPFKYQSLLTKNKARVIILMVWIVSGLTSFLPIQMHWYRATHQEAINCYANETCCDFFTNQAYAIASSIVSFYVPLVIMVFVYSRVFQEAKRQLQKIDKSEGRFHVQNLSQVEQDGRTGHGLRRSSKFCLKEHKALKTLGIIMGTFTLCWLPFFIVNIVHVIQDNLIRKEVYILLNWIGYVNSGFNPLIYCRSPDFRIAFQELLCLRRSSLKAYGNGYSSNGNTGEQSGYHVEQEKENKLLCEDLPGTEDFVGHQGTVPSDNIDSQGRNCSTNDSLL

[9] = biological target: T3, Type-1 angiotensin II receptor (Homo sapiens) (UniProt P30556); test: Agonist activity at angiotensin AT1 receptor in human A549 cells at 1 uM preincubated for 1 hr followed by angiotensin 2 addition by DMR assay; type: cell-based
T3 sequence (whole entry): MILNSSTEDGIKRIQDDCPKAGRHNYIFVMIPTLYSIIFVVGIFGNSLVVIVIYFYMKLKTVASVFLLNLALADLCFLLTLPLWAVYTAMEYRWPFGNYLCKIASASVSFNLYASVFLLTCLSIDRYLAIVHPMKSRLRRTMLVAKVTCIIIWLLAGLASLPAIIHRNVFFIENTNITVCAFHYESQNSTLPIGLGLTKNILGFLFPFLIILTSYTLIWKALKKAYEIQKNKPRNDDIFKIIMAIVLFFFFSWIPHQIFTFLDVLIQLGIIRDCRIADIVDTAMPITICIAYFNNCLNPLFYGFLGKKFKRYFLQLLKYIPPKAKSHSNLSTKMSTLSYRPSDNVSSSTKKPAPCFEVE

[10] = biological target: T1, G-protein coupled receptor 35; test: Agonist activity at GPR35 in human HT-29 cells in presence of antagonist ML-145 by DMR assay; type: cell-based
Summary of the method: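 HT-29 DMR antagonist format: ML-145 was titrated against the coumarin agonist, each agonist given at its EC80–EC100 dose. Cells were kept in HBSS and equilibrated 1 h in the reader. IC50 was calculated from the DMR amplitude at 8 min post-stimulation. Mean ± sd, two independent measurements × four replicates (n=8).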

[11] = biological target: Histamine H1 receptor (Homo sapiens) (UniProt P35367); test: Agonist activity at histamine H1 receptor in human A431 cells at 1 uM preincubated for 1 hr followed by histamine addition by DMR assay; type: cell-based
Chain of Histamine H1 receptor (Homo sapiens) (P35367 whole entry): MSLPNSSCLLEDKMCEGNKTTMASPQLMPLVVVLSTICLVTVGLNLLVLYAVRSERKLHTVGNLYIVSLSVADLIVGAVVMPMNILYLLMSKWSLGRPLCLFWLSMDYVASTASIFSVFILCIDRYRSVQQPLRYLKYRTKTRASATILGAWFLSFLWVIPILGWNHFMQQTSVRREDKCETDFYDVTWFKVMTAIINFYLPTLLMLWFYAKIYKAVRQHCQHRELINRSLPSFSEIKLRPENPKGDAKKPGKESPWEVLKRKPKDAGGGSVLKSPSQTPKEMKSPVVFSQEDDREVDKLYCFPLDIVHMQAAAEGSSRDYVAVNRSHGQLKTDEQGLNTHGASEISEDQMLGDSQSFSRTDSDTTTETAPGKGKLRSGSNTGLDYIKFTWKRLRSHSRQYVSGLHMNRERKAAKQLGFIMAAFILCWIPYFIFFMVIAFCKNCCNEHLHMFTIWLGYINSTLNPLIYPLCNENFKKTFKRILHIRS

[12] = biological target: T1, G-protein coupled receptor 35; test: Agonist activity at human GPR35 expressed in CHO-K1 cells by DMR assay; type: cell-based

Row | EC50 ([7]; read-out: EC50) | Activity [10] | SMILES | IC50 [4] | also measured
1 | 330 nM | inactive | O=c1oc2c([N+](=O)[O-])cc(Br)cc2cc1-c1nnn[nH]1 | 330 nM | –
2 | 9270 nM | inactive | N#Cc1cc2cc(Br)c(O)cc2oc1=O | 9330 nM | –
3 | 700 nM | inactive | N#Cc1cc2cc(Br)cc([N+](=O)[O-])c2oc1=O | 650 nM | –
4 | 21400 nM | inactive | N#Cc1cc2cc(Cl)ccc2oc1=O | 21400 nM | –
5 | 2910 nM | inactive | COc1c(Br)cc2cc(C#N)c(=O)oc2c1[N+](=O)[O-] | 1690 nM | –
6 | 4270 nM | inactive | O=C(O)c1cc2cc(Br)cc([N+](=O)[O-])c2oc1=O | 3750 nM | –
7 | 1750 nM | inactive | O=C(O)c1cc2cc(Br)cc(Br)c2oc1=O | 1080 nM | –
8 | 2330 nM | inactive | N#Cc1cc2cc(Br)c(O)c(Br)c2oc1=O | 2890 nM | –
9 | 8610 nM | inactive | N#Cc1cc2cc(Cl)cc(Cl)c2oc1=O | 8610 nM | –
10 | 51 nM | inactive | O=C(O)c1cc2cc(Br)c(O)c([N+](=O)[O-])c2oc1=O | 31 nM | EC50 [3]: 479 nM; Efficacy [6]: 111%
11 | 17700 nM | inactive | N#Cc1cc2cc(Br)cc(Br)c2oc1=O | 14900 nM | –
12 | 8220 nM | inactive | COc1c(Br)cc2cc(C#N)c(=O)oc2c1Br | 590 nM | –

More lines, now with the values behind:

Row | SMILES | EC50 ([7]; read-out: EC50) | Activity [10] | IC50 [4] | also measured
13 | CC(C)c1ccc2oc3nc(N)c(C(=O)O)cc3c(=O)c2c1 [AMLEXANOX] | – | – | – | EC50 [1]: 4000 nM
14 | O=c1oc2c([N+](=O)[O-])c(O)c(Br)cc2cc1-c1nnn[nH]1 | 5.8 nM | inactive | 8.6 nM | Activity [2]: inactive; EC50 [3]: 197 nM; Activity [4]: Dose-dependent effect; Activity [5]: inactive; Efficacy [6]: 104%; Activity [8]: inactive; Activity [9]: inactive; Activity [11]: inactive
15 | O=c1oc2cc(O)c(Br)cc2cc1-c1nnn[nH]1 | 710 nM | inactive | 483 nM | –
16 | O=C(O)c1cc2cc(Cl)ccc2oc1=O | 13500 nM | inactive | 13200 nM | –
17 | COc1cc2oc(=O)c(-c3nnn[nH]3)cc2cc1Br | 14800 nM | inactive | 14100 nM | –
18 | O=c1oc2c([N+](=O)[O-])c(O)c([N+](=O)[O-])cc2cc1-c1nnn[nH]1 | 14 nM | inactive | 13 nM | EC50 [3]: 288 nM; Efficacy [6]: 107%
19 | COc1c(Br)cc2cc(-c3nnn[nH]3)c(=O)oc2c1Br | 1410 nM | inactive | 460 nM | EC50 [3]: 14100 nM; Efficacy [6]: 86.4%
20 | N#Cc1cc(NC(=O)C(=O)O)c(Cl)c(NC(=O)C(=O)O)c1 [LODOXAMIDE] | – | – | – | EC50 [1]: 4000 nM
21 | O=C(O)c1cc2cc(Br)c(O)c(Br)c2oc1=O | 150 nM | inactive | 56 nM | EC50 [3]: 3630 nM; Efficacy [6]: 168%
22 | O=c1oc2c(Br)c(O)c(Br)cc2cc1-c1nnn[nH]1 | 68 nM | inactive | 23 nM | EC50 [3]: 1540 nM; Efficacy [6]: 126%; EC50 ([7]; read-out: pEC50 (converted)): 66.7 nM
23 | O=C(O)c1cc2cc(Br)c(O)cc2oc1=O | 4340 nM | inactive | 3760 nM | –
24 | COc1c(Br)cc2cc(C(=O)O)c(=O)oc2c1Br | 890 nM | inactive | 750 nM | –
25 | O=C(O)c1cc2cc(Cl)cc(Cl)c2oc1=O | 2020 nM | inactive | 2300 nM | –
26 | COc1c(Br)cc2cc(-c3nnn[nH]3)c(=O)oc2c1[N+](=O)[O-] | 2660 nM | inactive | 2820 nM | –
27 | CCCOc1ccccc1-c1nc2[nH]nnc2c(=O)[nH]1 | – | – | – | Efficacy [6]: 100%
28 | O=C(O)c1cc2ccccc2oc1=O [COUMARIN-3-CARBOXYLIC ACID] | 92300 nM | inactive | 100000 nM | –
29 | O=c1oc2ccccc2cc1-c1nn[nH]n1 | 6760 nM | inactive | 5080 nM | –
30 | N#Cc1cc2ccccc2oc1=O | – | – | – | EC50 [7]: Not Active
31 | O=C(O)c1cc2cc(Br)ccc2oc1=O | 10800 nM | inactive | 11300 nM | –
32 | O=C(O)c1cc(=O)c2c(OCC(O)COc3cccc4oc(C(=O)O)cc(=O)c34)cccc2o1 [CROMOLYN] | – | – | – | EC50 [1]: 7000 nM; EC50 [12]: 52 nM
33 | O=c1oc2c(Br)cc(Br)cc2cc1-c1nnn[nH]1 | 930 nM | inactive | 380 nM | EC50 [3]: 7050 nM; Efficacy [6]: 81.3%
